According to PubChem BioAssay:
The source made the active and inactive calls.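 How the source made its calls: active means calcium signal ratio cut to more than 3 SD under the fully stimulated control mean yet still positive, in both repeats and the primary screen; inactive means the rest.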

Molecular target: Short transient receptor potential channel 4 (Mus musculus) (UniProt Q9QUQ5)
Assay: inhibitors of mouse TRPC4 channel, confirmation, cell-based, second round, Fluo4, HEK293 TRPC4beta/mu-opioid, 1 µM (AID 2637)
Settings: Fluo4 calcium flux, DAMGO, at 1 µM
Summary of the method: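 Test system: HEK293 stable line co-expressing TRPC4beta and mu-opioid receptor. Compound dosing: single test compound concentration, 1 µM final. Measured by: Fluo4 calcium fluorescence, kinetic real-time read after baseline. Incubation: Fluo4 loading 45 min, compound exposure 110 s. Probe or stimulus: sequential submaximal then maximal DAMGO stimulation. Controls: ECmax and compound-free wells.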

Chain of Short transient receptor potential channel 4 (Mus musculus) (Q9QUQ5 whole entry, looked up): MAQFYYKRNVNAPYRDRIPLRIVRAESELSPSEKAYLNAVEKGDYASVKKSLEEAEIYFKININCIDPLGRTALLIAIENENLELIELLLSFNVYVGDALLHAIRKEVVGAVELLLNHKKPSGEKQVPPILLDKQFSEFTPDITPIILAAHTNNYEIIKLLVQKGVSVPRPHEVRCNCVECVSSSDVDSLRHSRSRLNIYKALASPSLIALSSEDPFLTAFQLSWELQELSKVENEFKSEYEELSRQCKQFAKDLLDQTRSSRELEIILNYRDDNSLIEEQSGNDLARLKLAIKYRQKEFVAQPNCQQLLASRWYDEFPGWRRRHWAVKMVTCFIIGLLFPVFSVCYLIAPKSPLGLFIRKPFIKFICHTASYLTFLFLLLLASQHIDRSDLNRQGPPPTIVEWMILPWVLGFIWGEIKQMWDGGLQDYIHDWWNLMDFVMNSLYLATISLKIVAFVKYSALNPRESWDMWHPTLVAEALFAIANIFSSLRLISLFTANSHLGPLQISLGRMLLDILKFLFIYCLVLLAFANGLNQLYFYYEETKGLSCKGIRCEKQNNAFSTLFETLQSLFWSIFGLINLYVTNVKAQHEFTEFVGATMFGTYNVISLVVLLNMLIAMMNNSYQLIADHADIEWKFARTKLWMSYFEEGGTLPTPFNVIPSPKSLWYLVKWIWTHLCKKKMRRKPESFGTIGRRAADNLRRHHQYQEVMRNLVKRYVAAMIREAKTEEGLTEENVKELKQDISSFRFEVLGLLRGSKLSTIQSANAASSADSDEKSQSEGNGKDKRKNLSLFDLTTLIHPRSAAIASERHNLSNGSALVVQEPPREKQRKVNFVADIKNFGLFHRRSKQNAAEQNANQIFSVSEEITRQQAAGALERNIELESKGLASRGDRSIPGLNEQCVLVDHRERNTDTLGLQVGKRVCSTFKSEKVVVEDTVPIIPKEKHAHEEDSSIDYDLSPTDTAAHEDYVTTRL

outcome, inactive:
O=C(NC(=S)NNC(=O)[C@H]1C[C@@H]1c1ccccc1)c1cccc(F)c1
NCCCn1c(C(=O)c2cc(Cl)c(N)c(Cl)c2)c2ccccc2[n+]1[O-]
COC(=O)c1ccccc1N=Nc1c(N)[nH][nH]c1=O
O=C(CNS(=O)(=O)c1ccc2ccccc2c1)NCCc1ccccn1
CC(c1cccnc1)N(CCN(C)C)C(=O)Nc1ccc(Cl)c(Cl)c1 (stereo not drawn)
Cc1ccc(C(=O)NC(=S)NNC(=O)c2ccccc2)cc1
C=CCn1c(CCNC(=O)c2ccco2)nc2ccccc21
CCOC(=O)[C@@H]1CCNC[C@@H]1c1ccccc1
Cc1sc2nc(CSc3ccccc3)nc(NCCN(C)C)c2c1C
O=C(NCCc1cccc(Cl)c1)c1ccc(OC2CCN(Cc3ccccn3)CC2)cc1
CCOC(=O)C1(CCCc2ccccc2)CCN(Cc2cn(CC)nc2C)CC1
CCCN(CCC)CCCNC(=O)C1CCN(S(=O)(=O)c2cccc3nsnc23)CC1
CCN1C(=O)c2cccc3c(S(=O)(=O)Nc4ccccc4OC)ccc1c23
CCCN(CCC)CCCNC(=O)C1CCC(CNS(=O)(=O)c2cccc3nsnc23)CC1 (stereo not drawn)
CCN1CCN(c2ccc(S(=O)(=O)N3CCCCC3)cc2NC(=O)C(C)Oc2ccc(F)cc2)CC1 (stereo not drawn)
O=C(Nc1nnc(-c2ccccc2Cl)o1)c1nc2ccccc2s1
COc1ccc(-c2nn(-c3ccccc3)cc2CNCc2cccnc2)c(F)c1
Cc1ccc2oc(=O)c3cnn(CC(=O)NC4CCN(Cc5ccccc5)CC4)c3c2c1
